Columns and labels:
[1] = system: Triticum aestivum; assay: Phytotoxicity against Triticum aestivum (wheat) assessed as growth inhibition at 7.5 g/ha pre-emergence treatment measured after 15 days by crop-selectivity assay; format: organism-based; conditions: in vivo, other, 360 h
Procedure, shortened: (§1)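 Compounds were formulated as 100 g/L emulsifiable concentrates, with DMF as solvent and Tween-80 as emulsifier, then diluted in water to the required rate. They were sprayed on pot-grown plants in a greenhouse, in clay soil (pH 6.5, 1.6% organic matter, 37.3% clay, CEC 12.1 cmol/kg). Untreated and DMF-treated plants served as controls. Percent growth inhibition was scored visually 15 days after treatment.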

[2] = system: Gossypium; assay: Phytotoxicity against Gossypium (cotton) assessed as growth inhibition at 7.5 g/ha pre-emergence treatment measured after 15 days by crop-selectivity assay; format: organism-based; conditions: in vivo, other, 360 h
[3] = Phytotoxicity against Glycine max (soybean) assessed as growth inhibition at 30 g/ha post-emergence treatment measured after 15 days by crop-selectivity assay; format: organism-based; conditions: in vivo, read-out: GI
[4] = system: Echinochloa crus-galli; assay: Herbicidal activity against Echinochloa crus-galli (barnyard grass) (barnyard grass) assessed as weed growth inhibition at 75 g/ha pre-emergence treatment […]; format: functional; conditions: read-out: GI
Procedure, shortened: (§2)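 Pot-grown plants in the greenhouse, in clay soil (pH 6.5, 1.6% organic matter, 37.3% clay, CEC 12.1 cmol/kg). Compound was made up as a 100 g/L emulsified concentrate (DMF, Tween-80), diluted in water and sprayed at 75 g ai/ha. Pre-emergence spraying was 24 h after sowing; post-emergence at two-leaf (dicots) or one-leaf (monocots) stage. Untreated and DMF controls. Percent growth inhibition scored visually 15 days post-treatment.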

[5] = system: Oryza sativa; assay: (§3) Phytotoxicity against Oryza sativa (rice) assessed as growth inhibition at 7.5 g/ha post-emergence treatment measured after 15 days by crop-selectivity assay; format: organism-based; conditions: in vivo, other, 360 h
[6] = system: Zea mays; assay: (§4) Phytotoxicity against Zea mays (maize) assessed as growth inhibition at 75 g/ha pre-emergence treatment measured after 15 days by crop-selectivity assay; format: organism-based; conditions: in vivo, other, 360 h; procedure, shortened: as §1
[7] = system: Oryza sativa; assay: (§5) Phytotoxicity against Oryza sativa (rice) assessed as growth inhibition at 7.5 g/ha pre-emergence treatment measured after 15 days by crop-selectivity assay; format: organism-based; conditions: in vivo, other, 360 h
[8] = system: Zea mays; assay: (§6) Phytotoxicity against Zea mays (maize) assessed as growth inhibition at 150 g/ha pre-emergence treatment measured after 15 days by crop-selectivity assay; format: organism-based; conditions: in vivo, other, 360 h; procedure, shortened: as §1
[9] = system: Glycine max; assay: (§7) Phytotoxicity against Glycine max (soybean) assessed as growth inhibition at 75 g/ha pre-emergence treatment measured after 15 days by crop-selectivity assay; format: organism-based; conditions: in vivo, other, 360 h
[10] = system: Triticum aestivum; assay: (§8) Phytotoxicity against Triticum aestivum (wheat) assessed as growth inhibition at 15 g/ha pre-emergence treatment measured after 15 days by crop-selectivity assay; format: organism-based; conditions: in vivo, other, 360 h
[11] = Phytotoxicity against Brassica rapa subsp. oleifera assessed as growth inhibition at 30 g/ha pre-emergence treatment measured after 15 days by crop-selectivity assay; format: organism-based; conditions: in vivo, read-out: GI
[12] = system: Triticum aestivum; assay: (§9) Phytotoxicity against Triticum aestivum (wheat) assessed as growth inhibition at 30 g/ha pre-emergence treatment measured after 15 days by crop-selectivity assay; format: organism-based; conditions: in vivo, other, 360 h; procedure, shortened: as §1
[13] = system: Digitaria sanguinalis; assay: Herbicidal activity against crabgrass Digitaria sanguinalis(hairy crabgrass) assessed as weed growth inhibition at post-emergence treatment […]; format: functional, organism-based; procedure, shortened: as §2
[14] = system: Digitaria sanguinalis; assay: Herbicidal activity against crabgrass Digitaria sanguinalis(hairy crabgrass) assessed as weed growth inhibition at 75 g/ha pre-emergence treatment […]; format: functional; conditions: read-out: GI; procedure, shortened: as §2
[15] = system: Triticum aestivum; assay: (§10) Phytotoxicity against Triticum aestivum (wheat) assessed as growth inhibition at 30 g/ha post-emergence treatment measured after 15 days by crop-selectivity assay; format: organism-based; conditions: in vivo, other, 360 h
[16] = system: Abutilon theophrasti; assay: Herbicidal activity against Abutilon theophrasti (velvetleaf) assessed as weed growth inhibition at 75 g/ha post-emergence treatment […]; format: functional; conditions: read-out: GI; procedure, shortened: as §2
[17] = Phytotoxicity against Glycine max (soybean) assessed as growth inhibition at 150 g/ha pre-emergence treatment measured after 15 days by crop-selectivity assay; format: organism-based; conditions: in vivo, read-out: GI
[18] = system: Digitaria sanguinalis; assay: Herbicidal activity against crabgrass Digitaria sanguinalis(hairy crabgrass) assessed as weed growth inhibition at 75 g/ha post-emergence treatment […]; format: functional; conditions: read-out: GI; procedure, shortened: as §2
[19] = system: Triticum aestivum; assay: (§11) Phytotoxicity against Triticum aestivum (wheat) assessed as growth inhibition at 15 g/ha post-emergence treatment measured after 15 days by crop-selectivity assay; format: organism-based; conditions: in vivo, other, 360 h
[20] = system: Gossypium; assay: Phytotoxicity against Gossypium (cotton) assessed as growth inhibition at 30 g/ha pre-emergence treatment measured after 15 days by crop-selectivity assay; format: organism-based; conditions: in vivo, other, 360 h
[21] = Phytotoxicity against Oryza sativa (rice) assessed as growth inhibition at 75 g/ha pre-emergence treatment measured after 15 days by crop-selectivity assay; format: organism-based; conditions: in vivo, read-out: GI
[22] = system: Setaria viridis; assay: Herbicidal activity against Setaria viridis (green foxtail) assessed as weed growth inhibition at 75 g/ha post-emergence treatment […]; format: functional; conditions: read-out: GI; procedure, shortened: as §2
[23] = system: Triticum aestivum; assay: (§12) Phytotoxicity against Triticum aestivum (wheat) assessed as growth inhibition at 7.5 g/ha post-emergence treatment measured after 15 days by crop-selectivity assay; format: organism-based; conditions: in vivo, other, 360 h; procedure, shortened: as §1
[24] = as §3; format: organism-based; conditions: in vivo, 7.5 g/ha, read-out: GI
[25] = as §4; format: organism-based; conditions: in vivo, 75 g/ha, read-out: GI; procedure, shortened: as §1
[26] = as §5; format: organism-based; conditions: in vivo, 7.5 g/ha, read-out: GI
[27] = as §6; format: organism-based; conditions: in vivo, 150 g/ha, read-out: GI; procedure, shortened: as §1
[28] = as §7; format: organism-based; conditions: in vivo, 75 g/ha, read-out: GI
[29] = as §8; format: organism-based; conditions: in vivo, 15 g/ha, read-out: GI
[30] = as §9; format: organism-based; conditions: in vivo, 30 g/ha, read-out: GI; procedure, shortened: as §1
[31] = as §10; format: organism-based; conditions: in vivo, 30 g/ha, read-out: GI
[32] = as §11; format: organism-based; conditions: in vivo, 15 g/ha, read-out: GI
[33] = as §12; format: organism-based; conditions: in vivo, 7.5 g/ha, read-out: GI; procedure, shortened: as §1

SMILES	growth inhibition (GI) [1]	growth inhibition (GI) [2]	inhibition at 360 h [3] [%]	inhibition of growth at 75 g/ha [4] [%]	inhibition at 360 h [11] [%]	IC50 [13] [g/ha]	inhibition of growth at 75 g/ha [14] [%]	inhibition of growth at 75 g/ha [16] [%]	inhibition at 360 h [17] [%]	inhibition of growth at 75 g/ha [18] [%]	growth inhibition (GI) [20]	inhibition at 360 h [21] [%]	inhibition of growth at 75 g/ha [22] [%]	also measured
C#CCN1C(=O)COc2cc(F)c(N3C(=O)c4ccc(F)cc4C3=O)cc21	Non-toxic	Non-toxic	> 10	> 80	> 10	4.8	> 80	> 80	> 10	> 80	Non-toxic	> 10	> 80	growth inhibition (GI) [5]: Non-toxic; growth inhibition (GI) [6]: Non-toxic; growth inhibition (GI) [7]: Non-toxic; growth inhibition (GI) [8]: Non-toxic; growth inhibition (GI) [9]: Non-toxic; growth inhibition (GI) [10]: Non-toxic; growth inhibition (GI) [12]: Non-toxic; growth inhibition (GI) [15]: Non-toxic; growth inhibition (GI) [19]: Non-toxic; growth inhibition (GI) [23]: Non-toxic
C#CCN1C(=O)COc2cc(F)c(N3C(=O)C4=C(CCCC4)C3=O)cc21 [FLUMIOXAZIN]	Non-toxic	Non-toxic	> 10	> 80	> 10	2.5	> 80	> 80	> 10	> 80	Non-toxic	> 10	> 80	inhibition at 360 h [24]: > 10%; inhibition at 360 h [25]: 1%; inhibition at 360 h [26]: > 10%; inhibition at 360 h [27]: 1%; inhibition at 360 h [28]: > 10%; inhibition at 360 h [29]: > 10%; inhibition at 360 h [30]: > 10%; inhibition at 360 h [31]: > 10%; inhibition at 360 h [32]: > 10%; inhibition at 360 h [33]: > 10%
